This is an account of results in paper PMC11452492 (Nature Communications, 2024).

Data set [1] has as its target JNK1 (Homo sapiens, UniProt P45983). Briefly: in vitro JNK1 PhALC kinase assay. Type of data set: biochemical.
The nature of data set [2]: stability in rat blood plasma. Type of data set: in vitro ADME. Particulars: up to 120 min. The procedure, abridged: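 Test compound from DMSO was added to male Wistar rat blood plasma at 1 or 10 μM final. Samples were taken at 0, 10, 20, 30, 60 and 120 min, quenched with ice-cold acetonitrile, and centrifuged. Parent compound was quantified by LC-MS/MS, and t1/2 was calculated from its decline.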

Data set [3] is described as follows: LC-MS of GSH adduct formation. Particulars: 10 mM GSH, electrospray mass spectrometry. It counts as physicochemical. The procedure, abridged:
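Mass analysis of glutathione adducts by LC-MS with electrospray ionisation. Linear gradient from 10% to 55% eluent B over 12 min, then 95% B, returning to 10% B by 18 min. Flow 0.4 ml/min, column at 40 °C. Source 350 °C, spray voltage 5500 V, declustering potential 80 V. Raw spectra deconvoluted to neutral molecular masses.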

Data set [4] deals with JNK1 WT (Homo sapiens, UniProt P45983). Briefly: SPR kinetic binding, wild-type JNK1 surface.
Data set [5] concerns JNK mediated c-Jun phosphorylation. The experiment in a line: sorbitol stimulated c-Jun phosphorylation, western blot, HEK293T cells. Particulars: sorbitol 15 min, inhibitor 1 µM added 2 h before. It counts as cell-based, human. The gist of the method: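 HEK293T cells seeded at 50,000/well and grown to confluence (~24 h) in DMEM with 10% FBS, then serum-starved 16 h. Inhibitor in 50% DMSO added 2 h before 0.35 M sorbitol for 15 min; final DMSO 0.1%, with a DMSO-only control. Cells chilled on ice, pelleted, washed in cold PBS and lysed in SDS loading buffer. Lysates run on 10% Tris-glycine gels and blotted to nitrocellulose for phospho-JNK and phospho-c-Jun.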

Data set [6] has as its system JNK mediated c-Jun(Ser73) phosphorylation. Briefly: quantitative western blot p-c-Jun. It counts as cell-based, human. The procedure, abridged: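 SH-SY5Y cells carry a Tet-ON-inducible MKK7–MLK3 kinase-domain chimera and were kept in DMEM F12 + 1% FBS. Cells received 2 or 3 μg/mL doxycycline together with test compound. Lysates were taken after 6 h (2 or 6 h in blots) for quantitative western blot of p-c-Jun(Ser73), with α-tubulin as load control. Normalized signal was fitted to a dose-response function for EC50. Blots are representative of two independent experiments.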

Data set [7] relates to p38-mediated MK2 phosphorylation. Briefly: phospho-MK2 western blot in HEK293T MKK6EE cells. It counts as cell-based, human. Particulars: doxycycline, JNK inhibitors 3 μM. The procedure, abridged:
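HEK293T MKK6EE cells allow p38-specific activation through doxycycline-inducible expression of constitutively active MKK6EE. Phospho-MK2 was read by western blot with a fluorescent secondary antibody and infrared imaging. α-Tubulin served as load control, and anti-FLAG monitored transgene expression.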

The target of data set [8] is JNK1 C116S mutant (Homo sapiens, UniProt P45983, C116S). It counts as binding. Particulars: repeat experiment, 100, 300, 1000 nM on JNK C116S surface.
Data set [9] in a line: metabolic stability in rat primary hepatocytes. Type of data set: in vitro ADME. The procedure, abridged: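 Hepatocytes were isolated from male Wistar rats by collagenase perfusion. Test compound from DMSO was added to 1 or 10 μM final (0.1% DMSO) in William's E:Ham's F12 (1:1) medium. Samples were taken at 0–240 min, quenched with ice-cold acetonitrile, and parent compound was quantified by LC-MS/MS. A cell-free medium control was included. Clint came from parent loss; ClH and extraction ratio were predicted from Clint, with cut-offs of 0.3 and 0.7.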

Sequence of JNK1 C116S mutant (P45983 1-384 isoform P45983-3 C116S): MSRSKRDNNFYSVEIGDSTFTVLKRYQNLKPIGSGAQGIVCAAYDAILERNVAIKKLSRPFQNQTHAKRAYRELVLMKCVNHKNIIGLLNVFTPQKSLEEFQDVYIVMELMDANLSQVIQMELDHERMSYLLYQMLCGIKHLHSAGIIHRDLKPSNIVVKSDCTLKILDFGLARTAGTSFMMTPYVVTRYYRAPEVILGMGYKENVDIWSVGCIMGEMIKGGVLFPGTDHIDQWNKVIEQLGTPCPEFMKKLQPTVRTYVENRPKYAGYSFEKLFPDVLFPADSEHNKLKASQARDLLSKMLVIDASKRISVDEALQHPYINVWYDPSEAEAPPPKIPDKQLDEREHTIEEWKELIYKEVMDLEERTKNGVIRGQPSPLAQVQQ
Sequence of JNK1 WT (P45983 1-384 isoform P45983-3): as the sequence (P45983 1-384 isoform P45983-3 C116S) above, with S116C counted along it
Sequence of JNK1 (P45983 1-384 isoform P45983-3): as the sequence (P45983 1-384 isoform P45983-3 C116S) above, with S116C counted along it

`CC(=O)Nc1cccc(C(=O)Nc2ccc(Nc3nccc(-c4cccnc4)n3)c(C)c2)c1` [IN-8a]: the IC50 in [1] came out at 5.33 ± 0.232 µM.
Take `Cc1cc(NC(=O)c2cccc(NC(=O)/C=C/CN(C)C)c2)ccc1Nc1nccc(-c2cccnc2)n1` [JNK-IN-8]: the “half-life / stability in plasma” value in data set [2] is “stable”. The “GSH adduct formation” value in data set [3] is given as “irreversible covalent adduct formation with GSH”. In addition, in [4] (1, 3, 15 nM on JNK WT surface), the “k3, new experiment calculated with the newly determined k1, k2” value was 0.03454 s⁻¹. Further, in data set [4] (new experiment (for CA-IN-8: a, 15, 40, 70 nM) on JNK WT surface), the “k3, parallel measurement” value is 0.03181 s⁻¹. In addition, the “effect on c-Jun phosphorylation” value in [5] is listed as “efficiently blocked JNK mediated c-Jun phosphorylation”. Also, the “Western blot p-c-Jun(Ser73) EC50/IC50” value in data set [6] (SH-SY5Y MKK7 ACT cells, 6 h DOX stimulation) was ~ 0.7 μM. The “effect on c-Jun(Ser73) phosphorylation” value in [6] (SH-SY5Y MKK7 ACT, 2 or 6 h DOX, inhibitor 50 nM or 1 µM) is “can block c-Jun phosphorylation”. In addition, the “effect on p38-mediated MK2 phosphorylation” value in [7] is “do not affect”. Besides, in data set [8], the “k1, parallel measurement” value came out at 1492000 M⁻¹ s⁻¹ and the “k2, parallel measurement” value came to 0.1676 s⁻¹. In addition, the “hepatic extraction (class)” value in data set [9] (cut-off 0.3 low/intermediate, 0.7 intermediate/high) is reported as “low”. The “in vivo hepatic clearance (ClH), predicted” value in data set [9] (predicted from Clint measured in rat primary hepatocyte cultures) is 10.1 mL/min/kg.
